For experiment [1], the target named is T1, NAD-dependent protein deacetylase sirtuin-1 (Homo sapiens) (UniProt Q96EB6).
T1 sequence (whole entry): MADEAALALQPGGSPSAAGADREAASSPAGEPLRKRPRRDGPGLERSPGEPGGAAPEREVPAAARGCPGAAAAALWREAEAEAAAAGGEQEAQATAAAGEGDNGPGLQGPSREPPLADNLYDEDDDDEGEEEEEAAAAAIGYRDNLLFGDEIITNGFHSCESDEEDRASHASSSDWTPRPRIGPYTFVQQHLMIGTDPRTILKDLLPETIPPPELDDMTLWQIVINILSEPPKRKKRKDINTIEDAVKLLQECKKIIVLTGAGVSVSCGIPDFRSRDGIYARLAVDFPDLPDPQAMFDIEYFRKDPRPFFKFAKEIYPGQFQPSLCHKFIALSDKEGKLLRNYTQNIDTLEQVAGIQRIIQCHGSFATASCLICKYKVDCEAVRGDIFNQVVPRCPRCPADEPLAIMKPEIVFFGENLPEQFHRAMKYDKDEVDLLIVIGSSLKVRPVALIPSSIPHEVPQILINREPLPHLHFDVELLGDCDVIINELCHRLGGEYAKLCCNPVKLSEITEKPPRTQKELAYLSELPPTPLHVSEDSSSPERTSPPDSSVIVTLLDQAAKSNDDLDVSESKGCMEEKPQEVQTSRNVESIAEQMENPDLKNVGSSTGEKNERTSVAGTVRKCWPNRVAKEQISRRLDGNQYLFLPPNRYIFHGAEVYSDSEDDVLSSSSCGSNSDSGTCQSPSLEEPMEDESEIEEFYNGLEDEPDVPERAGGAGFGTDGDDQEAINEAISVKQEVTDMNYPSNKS
Kind of experiment: Inhibition of human SIRT1 at 25 uM. In short, it runs like this:
(§1)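 Fluorescent two-stage assay. SIRT1 (1 U/well) or SIRT2 (5 U/well) with Fluor de Lys-SIRT1/2 substrate, NAD+ and compound at 25 µM, 37 °C for 2 h. Developer II containing nicotinamide then stopped the reaction and generated signal, read at ex 360/em 460 nm.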

Experiment [2] concerns the target T2, NAD-dependent protein deacetylase sirtuin-2 (Homo sapiens) (UniProt Q8IXJ6).
T2 sequence (whole entry): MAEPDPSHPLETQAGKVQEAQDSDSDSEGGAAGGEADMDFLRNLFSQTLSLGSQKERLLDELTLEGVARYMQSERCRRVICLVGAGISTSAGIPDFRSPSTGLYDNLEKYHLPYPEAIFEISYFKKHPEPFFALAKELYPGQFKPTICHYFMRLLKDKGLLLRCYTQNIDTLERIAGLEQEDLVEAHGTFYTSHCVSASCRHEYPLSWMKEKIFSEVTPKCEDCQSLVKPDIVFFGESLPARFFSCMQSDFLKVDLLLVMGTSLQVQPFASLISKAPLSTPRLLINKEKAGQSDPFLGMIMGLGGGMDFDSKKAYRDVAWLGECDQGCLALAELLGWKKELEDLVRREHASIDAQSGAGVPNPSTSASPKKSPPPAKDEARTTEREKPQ
Kind of experiment: Inhibition of human SIRT2 at 25 uM. In short, it runs like this: as §1

Experiment [3] addresses Protein arginine N-methyltransferase 1 (Homo sapiens) (UniProt Q99873). Kind of experiment: Inhibition of human recombinant PRMT1 assessed as histone H4 methylation at 50 uM.

Structures are written as SMILES.

Chain of Protein arginine N-methyltransferase 1 (Homo sapiens) (Q99873 whole entry, looked up): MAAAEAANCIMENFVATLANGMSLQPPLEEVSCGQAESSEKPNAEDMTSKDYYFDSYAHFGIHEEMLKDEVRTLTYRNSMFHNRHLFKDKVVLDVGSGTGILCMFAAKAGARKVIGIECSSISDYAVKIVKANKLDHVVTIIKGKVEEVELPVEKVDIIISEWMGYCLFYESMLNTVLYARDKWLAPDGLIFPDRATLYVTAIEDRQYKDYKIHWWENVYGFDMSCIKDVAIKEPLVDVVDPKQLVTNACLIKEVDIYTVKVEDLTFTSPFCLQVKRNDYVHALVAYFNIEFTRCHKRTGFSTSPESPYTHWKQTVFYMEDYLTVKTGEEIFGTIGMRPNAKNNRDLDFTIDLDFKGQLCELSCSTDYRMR

Regarding `O=C1/C(=C/c2cc(Br)c(O)c(Br)c2)COC/C1=C\c1cc(Br)c(O)c(Br)c1`, the inhibition came to 62% in experiment [1], 67% in experiment [2] and 91% in experiment [3].

These data come from ChEMBL document CHEMBL1144710, “epigenetic multiple ligands: mixed histone/protein methyltransferase, acetyltransferase, and class III deacetylase (sirtuin) inhibitors” (J Med Chem, 2008).
